≈ marks a conversion by molar mass, not a printed value.
Experiments:
[1] = Growth inhibition of human SW620 cells after 72 hrs by MTT assay; assay type: functional, cell-based; settings: SW-620, 72 h
Summary of the method: (§1)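 Monolayers in DMEM with 10% FBS, 2 mM L-glutamine and penicillin/streptomycin, 37 °C, 5% CO2; 5000 cells/well seeded day 0. Compounds added as five 10-fold dilutions (0.01–100 µM), DMSO ≤0.1%, for 72 h. MTT absorbance converted to percentage growth (NIH formulas); IC50 by linear regression between bracketing concentrations, highest concentration reported with ">" when not reached. Quadruplicate points, three experiments.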

[2] = Growth inhibition of human A549 cells after 72 hrs by MTT assay; assay type: functional, cell-based; settings: A549, 72 h; summary of the method: as §1
[3] = Growth inhibition of human HepG2 cells after 72 hrs by MTT assay; assay type: functional, cell-based; settings: HepG2, 72 h; summary of the method: as §1
[4] = Growth inhibition of human HeLa cells after 72 hrs by MTT assay; assay type: functional, cell-based; summary of the method: as §1
[5] = Growth inhibition of human WI38 cells after 72 hrs by MTT assay; assay type: cell-based; settings: WI-38, 72 h; summary of the method: as §1
[6] = Growth inhibition of human CFPAC-1 cells after 72 hrs by MTT assay; assay type: functional, cell-based; settings: CFPAC-1, 72 h; summary of the method: as §1
Klebsiella pneumoniae = assay: Antibacterial activity against ESBL-producing Klebsiella pneumoniae ATCC 27736 after 16 to 20 hrs by broth microdilution method; assay type: functional
Summary of the method: (§2)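 Broth microdilution per CLSI in cation (Ca2+, Mg2+)-adjusted Mueller-Hinton broth; compounds in serial two-fold dilutions, 256–0.25 µg/mL; direct colony suspension inoculum, final 5 x 10^5 CFU/mL; 35 ± 2 °C, 16–20 h, ambient air. MIC is the lowest concentration completely inhibiting visible growth versus growth control; with trailing, endpoint read at ≥80% growth reduction. E. coli ATCC 25922 and P. aeruginosa ATCC 27853 served as QC.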

Escherichia coli = assay: Antibacterial activity against Escherichia coli ATCC 25925 after 16 to 20 hrs by broth microdilution method; assay type: functional; settings: read-out: MIC=>80; summary of the method: as §2
Enterococcus faecalis = assay: Antibacterial activity against Enterococcus faecalis after 16 to 20 hrs by broth microdilution method; assay type: functional; summary of the method: as §2
Pseudomonas aeruginosa = assay: Antibacterial activity against Pseudomonas aeruginosa ATCC 27853 after 16 to 20 hrs by broth microdilution method; assay type: functional; summary of the method: as §2
Acinetobacter baumannii = assay: Antibacterial activity against Acinetobacter baumannii ATCC 19606 after 16 to 20 hrs by broth microdilution method; assay type: functional; summary of the method: as §2
Staphylococcus aureus = assay: Antibacterial activity against Staphylococcus aureus ATCC 25923 after 16 to 20 hrs by broth microdilution method; assay type: functional; summary of the method: as §2

MIC80 (Klebsiella pneumoniae)	MIC (Escherichia coli)	MIC80 (Enterococcus faecalis)	MIC80 (Pseudomonas aeruginosa)	MIC80 (Acinetobacter baumannii)	MIC80 (Staphylococcus aureus)	Compound	IC50 [1]	IC50 [2]	IC50 [3]	IC50 [4]	IC50 [5]	IC50 [6]
–	–	–	–	–	–	CC(C)(C)OC(=O)N1CCN(C(=S)SCc2cn(Cc3cc(=O)oc4cc(O)ccc34)nn2)CC1	> 100 µM	35.4 µM	56.9 µM	48 µM	2.82 µM	88.5 µM
–	–	–	–	–	–	Cc1ccc2nc(-c3ccc(NCc4cn(Cc5cc(=O)oc6cc(O)ccc56)nn4)cc3)sc2c1	90 µM	16.2 µM	52.8 µM	7.26 µM	–	10.5 µM
–	–	–	–	–	–	Cn1c(-c2cn(Cc3cc(=O)oc4cc(O)ccc34)nn2)nc2ccccc21	> 100 µM	> 100 µM	70.7 µM	49.1 µM	–	76.5 µM
> 256 mg/L	> 256 mg/L	128 mg/L (≈ 428 µM)	> 256 mg/L	> 256 mg/L	> 256 mg/L	CC(C)(C)c1cn(Cc2cc(=O)oc3cc(O)ccc23)nn1	> 100 µM	67.6 µM	> 100 µM	81.1 µM	–	> 100 µM
–	–	–	–	–	–	O=c1cc(Cn2cc(CNS(=O)(=O)c3ccc(Cl)cc3)nn2)c2ccc(O)cc2o1	> 100 µM	47.9 µM	31.4 µM	58.5 µM	0.82 µM	81.9 µM
> 256 mg/L	> 256 mg/L	8 mg/L (≈ 20.5 µM)	> 256 mg/L	> 256 mg/L	> 256 mg/L	CCCCCc1ccc(-c2cn(Cc3cc(=O)oc4cc(O)ccc34)nn2)cc1	39.6 µM	13.7 µM	27.3 µM	24.6 µM	–	50.4 µM
–	–	–	–	–	–	O=c1cc(Cn2cc(CCCCl)nn2)c2ccc(O)cc2o1	59.8 µM	30.1 µM	> 100 µM	49.6 µM	–	75.8 µM
–	–	–	–	–	–	O=c1cc(Cn2cc(CCO)nn2)c2ccc(O)cc2o1	> 100 µM	90.3 µM	> 100 µM	> 100 µM	–	> 100 µM
> 256 mg/L	> 256 mg/L	64 mg/L (≈ 170 µM)	> 256 mg/L	> 256 mg/L	> 256 mg/L	CCCCc1ccc(-c2cn(Cc3cc(=O)oc4cc(O)ccc34)nn2)cc1	49.2 µM	13.8 µM	48.4 µM	39 µM	–	69.8 µM
–	–	–	–	–	–	O=c1cc(Cn2cc(C3CC3)nn2)c2ccc(O)cc2o1	> 100 µM	91.7 µM	> 100 µM	> 100 µM	–	> 100 µM
–	–	–	–	–	–	O=c1cc(Cn2cc(CCCO)nn2)c2ccc(O)cc2o1	> 100 µM	96.2 µM	> 100 µM	90.2 µM	–	> 100 µM
–	–	–	–	–	–	CC(O)c1cn(Cc2cc(=O)oc3cc(O)ccc23)nn1 (stereo not drawn)	> 100 µM	> 100 µM	> 100 µM	> 100 µM	–	> 100 µM
–	–	–	–	–	–	Cc1ccc2c(Cn3cc(CNc4ccc(-c5nc6ccc(C)cc6s5)cc4)nn3)cc(=O)oc2c1	≥ 100 µM	46.2 µM	94.7 µM	51.4 µM	–	34.9 µM
> 256 mg/L	> 256 mg/L	256 mg/L (≈ 643 µM)	> 256 mg/L	> 256 mg/L	> 256 mg/L	O=c1cc(Cn2cc(-c3ccc(Br)cc3)nn2)c2ccc(O)cc2o1	97.7 µM	32.3 µM	61.1 µM	40.2 µM	–	52.9 µM
–	–	–	–	–	–	O=c1cc(Cn2cc(CCCCO)nn2)c2ccc(O)cc2o1	> 100 µM	> 100 µM	> 100 µM	> 100 µM	–	> 100 µM
> 256 mg/L	< 0.125 mg/L	0.5 mg/L (≈ 1.51 µM)	< 0.125 mg/L	< 0.125 mg/L	0.25 mg/L (≈ 0.754 µM)	O=C(O)c1cn(C2CC2)c2cc(N3CCNCC3)c(F)cc2c1=O [CIPROFLOXACIN]	–	–	–	–	–	–

Compound	MIC80 (Klebsiella pneumoniae)	MIC (Escherichia coli)	MIC80 (Enterococcus faecalis)	MIC80 (Pseudomonas aeruginosa)	MIC80 (Acinetobacter baumannii)	MIC80 (Staphylococcus aureus)	IC50 [1]	IC50 [2]	IC50 [3]	IC50 [4]	IC50 [5]	IC50 [6]
CC(C)(O/N=C(\C(=O)N[C@@H]1C(=O)N2C(C(=O)[O-])=C(C[n+]3ccccc3)CS[C@H]12)c1csc(N)n1)C(=O)O [CEFTAZIDIME]	> 256 mg/L	0.5 mg/L (≈ 0.915 µM)	256 mg/L (≈ 468 µM)	4 mg/L (≈ 7.32 µM)	16 mg/L (≈ 29.3 µM)	64 mg/L (≈ 117 µM)	–	–	–	–	–	–

— ChEMBL document CHEMBL3875169, “Synthesis, in vitro anticancer and antibacterial activities and in silico studies of new 4-substituted 1,2,3-triazole-coumarin hybrids” (Eur J Med Chem, 2016)
